# From ChEMBL document CHEMBL4428038, “Overcoming chloroquine resistance in malaria: Design, synthesis and structure-activity relationships of novel chemoreversal agents” (Eur J Med Chem, 2016)
# Calls of active or inactive are those of the source. No cut-off for these calls is given here.
# Key:
# Plasmodium falciparum [1] = assay: Intrinsic antimalarial activity against chloroquine-resistant Plasmodium falciparum NHP4559 harboring CRT K76T mutant assessed as reduction in parasite viability at 500 nM; format: functional, organism-based
# Plasmodium falciparum [2] = assay: Intrinsic antimalarial activity against chloroquine-sensitive Plasmodium falciparum 3D7 isolate MRA-102 assessed as reduction in parasite viability at 500 nM; format: functional, organism-based
# Plasmodium falciparum [3] = assay: Potentiation of chloroquine-induced antimalarial activity against chloroquine-sensitive Plasmodium falciparum 3D7 isolate MRA-102 assessed as reduction in chloroquine IC50 at 500 nM relative to chloroquine alone; format: functional
# [4] = system: T1, Chloroquine resistance transporter (Plasmodium falciparum), Q9N623 [K76T]; assay: Inhibition of CRT K76T mutant in chloroquine/artemisinin-resistant Plasmodium falciparum ARS233 assessed as reversal of chloroquine resistance by measuring reduction in chloroquine IC50 at 500 nM relative to chloroquine alone
# T1 sequence (whole entry): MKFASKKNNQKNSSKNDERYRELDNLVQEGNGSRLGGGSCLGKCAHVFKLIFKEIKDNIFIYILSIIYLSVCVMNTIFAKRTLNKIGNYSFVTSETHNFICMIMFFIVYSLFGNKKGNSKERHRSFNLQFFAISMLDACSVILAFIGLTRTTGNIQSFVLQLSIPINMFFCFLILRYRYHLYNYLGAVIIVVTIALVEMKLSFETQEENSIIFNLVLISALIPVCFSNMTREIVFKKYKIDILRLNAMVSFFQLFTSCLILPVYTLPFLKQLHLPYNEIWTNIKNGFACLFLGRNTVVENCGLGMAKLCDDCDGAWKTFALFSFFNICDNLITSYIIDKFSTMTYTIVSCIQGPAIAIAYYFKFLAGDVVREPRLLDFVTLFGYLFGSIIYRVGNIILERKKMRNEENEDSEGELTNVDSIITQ
# Plasmodium falciparum [5] = assay: Intrinsic antimalarial activity against chloroquine/artemisinin-resistant Plasmodium falciparum ARS272 harboring CRT K76T mutant assessed as reduction in parasite viability at 500 nM; format: functional, organism-based
# Plasmodium falciparum [6] = assay: Intrinsic antimalarial activity against chloroquine-resistant Plasmodium falciparum K1 isolate MRA-159 harboring CRT CVIET haplotype mutant assessed as reduction in parasite viability at 500 nM; format: functional, organism-based
# Plasmodium falciparum [7] = assay: Intrinsic antimalarial activity against intermediate chloroquine-resistant Plasmodium falciparum 7G8 isolate MRA-154 harboring CRT SVMNT haplotype mutant assessed as reduction in parasite viability at 500 nM; format: functional, organism-based
# Plasmodium falciparum [8] = assay: Intrinsic antimalarial activity against chloroquine-resistant Plasmodium falciparum Dd2 isolate MRA-156 harboring CRT K76T mutant assessed as reduction in parasite viability at 500 nM; format: functional, organism-based
# [9] = Resistance index, ratio of chloroquine IC50 for intermediate chloroquine-resistant Plasmodium falciparum 7G8 isolate MRA-154 CRT SVMNT haplotype mutant to chloroquine IC50 for chloroquine-sensitive Plasmodium falciparum 3D7 isolate MRA-102 at 500 nM
# Summary of the method: (§1)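 Chloroquine IC50 was measured with the chemoreversal agent fixed at 500 nM in K1 or 7G8 and in sensitive 3D7 (means, n = 3). The resistance ratio is the chloroquine IC50 in K1 or 7G8 divided by the chloroquine IC50 in 3D7.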
# Plasmodium falciparum [10] = assay: Intrinsic antimalarial activity against chloroquine/artemisinin-resistant Plasmodium falciparum ARS233 harboring CRT K76T mutant assessed as reduction in parasite viability at 500 nM; format: functional, organism-based
# [11] = Aqueous kinetic solubility of compound in pH 7.4 solution incubated for 24 hrs; format: physicochemical; details: aqueous solution pH 7.4, pH 7.4; read-out: Kinetic_solubility
# [12] = system: Plasmodium falciparum 7G8; assay: Inhibition of CRT SVMNT haplotype mutant in intermediate chloroquine-resistant Plasmodium falciparum 7G8 isolate MRA-154 t assessed as reversal of chloroquine resistance by measuring reduction in chloroquine IC50 at 500 nM relative to chloroquine alone
# Plasmodium falciparum K1 [13] = assay: Inhibition of CRT CVIET haplotype mutant in Plasmodium falciparum K1 isolate MRA-159 infected in erythrocytes assessed as chloroquine-coumarin probe accumulation at 10 uM after 10 hrs by Hoechst 33342 staining based flow cytometry (reference value: 35.57 +/- 3.84%); format: cell-based; parameters: scale not given: the % may be the effect or the level left
# Summary of the method: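 Infected erythrocyte cultures at 2.5% hematocrit and 7–12% parasitemia, synchronized to late-ring/early-trophozoite stage, were incubated with chloroquine-coumarin probe plus test agent for 10 h at 37 C. Cells were then washed, resuspended in PBS and read by flow cytometry (405 nm excitation, 450/50 filter). Hoechst-stained duplicate wells set parasitemia. Uptake = % infected erythrocytes fluorescent. Controls: PBS (negative), desipramine and parent compound (positive). ≥3 independent experiments; mean ± SEM.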
# [14] = system: T1, Chloroquine resistance transporter (Plasmodium falciparum), Q9N623 [K76T]; assay: Inhibition of CRT K76T mutant in chloroquine-resistant Plasmodium falciparum Dd2 isolate MRA-156 assessed as reversal of chloroquine resistance by measuring reduction in chloroquine IC50 at 500 nM relative to chloroquine alone
# [15] = Resistance index, ratio of chloroquine IC50 for chloroquine-resistant Plasmodium falciparum K1 isolate MRA-159 CRT CVIET haplotype mutant to chloroquine IC50 for chloroquine-sensitive Plasmodium falciparum 3D7 isolate MRA-102 at 500 nM; summary of the method: as §1
# Plasmodium falciparum K1 [16] = assay: Inhibition of CRT CVIET haplotype mutant in chloroquine-resistant Plasmodium falciparum K1 isolate MRA-159 assessed as reversal of chloroquine resistance by measuring reduction in chloroquine IC50 at 500 nM relative to chloroquine alone
# Plasmodium falciparum [17] = assay: Potentiation of chloroquine-induced antimalarial activity against chloroquine-sensitive Plasmodium falciparum HB3 isolate MRA-155 assessed as reduction in chloroquine IC50 at 500 nM relative to chloroquine alone; format: functional
# [18] = system: T1, Chloroquine resistance transporter (Plasmodium falciparum), Q9N623 [K76T]; assay: Inhibition of CRT K76T mutant in chloroquine/artemisinin-resistant Plasmodium falciparum NHP4773 assessed as reversal of chloroquine resistance by measuring reduction in chloroquine IC50 at 500 nM relative to chloroquine alone
# Plasmodium falciparum [19] = assay: Intrinsic antimalarial activity against chloroquine/artemisinin-resistant Plasmodium falciparum NHP4773 harboring CRT K76T mutant assessed as reduction in parasite viability at 500 nM; format: functional, organism-based
# Plasmodium falciparum [20] = assay: Intrinsic antimalarial activity against chloroquine-sensitive Plasmodium falciparum HB3 isolate MRA-155 assessed as reduction in parasite viability at 500 nM; format: functional, organism-based
# [21] = system: T1, Chloroquine resistance transporter (Plasmodium falciparum), Q9N623 [K76T]; assay: Inhibition of CRT K76T mutant in chloroquine-resistant Plasmodium falciparum NHP4559 assessed as reversal of chloroquine resistance by measuring reduction in chloroquine IC50 at 500 nM relative to chloroquine alone
# [22] = system: T1, Chloroquine resistance transporter (Plasmodium falciparum), Q9N623 [K76T]; assay: Inhibition of CRT K76T mutant in chloroquine/artemisinin-resistant Plasmodium falciparum ARS272 assessed as reversal of chloroquine resistance by measuring reduction in chloroquine IC50 at 500 nM relative to chloroquine alone
# [23] = Inhibition of CRT CVIET haplotype mutant in chloroquine-resistant Plasmodium falciparum K1 isolate MRA-159 assessed as reversal of chloroquine resistance by measuring reduction in chloroquine IC50 relative to chloroquine alone
# Summary of the method: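 Chloroquine IC50 was determined in the presence of a fixed 500 nM chemoreversal agent, against chloroquine alone. The RMI is the ratio of chloroquine IC50 with agent to chloroquine IC50 alone. Mean of n = 3; two-tailed t test versus chloroquine without agent.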
Compound,Activity (Plasmodium falciparum [1]),Activity (Plasmodium falciparum [2]),Ratio IC50 (Plasmodium falciparum [3]),Ratio IC50 [4],Activity (Plasmodium falciparum [5]),Activity (Plasmodium falciparum [6]),Activity (Plasmodium falciparum [7]),Activity (Plasmodium falciparum [8]),Ratio IC50 [9],Activity (Plasmodium falciparum [10]),Ratio IC50 [12],Activity (Plasmodium falciparum K1 [13]) [%],Ratio IC50 [14],Ratio IC50 [15],Ratio IC50 (Plasmodium falciparum K1 [16]),Ratio IC50 (Plasmodium falciparum [17]),Ratio IC50 [18],Activity (Plasmodium falciparum [19]),Activity (Plasmodium falciparum [20]),Ratio IC50 [21],also measured
Clc1ccc2c(c1)C(N1CCNCC1)Cc1ccccc1S2 (stereo unspecified),inactive,inactive,1.14,0.71,inactive,inactive,inactive,inactive,4.8,inactive,0.88,79.6,0.83,12.4,0.69,0.93,0.73,inactive,inactive,0.73,solubility kinetic at 24 h [11]: 0.0381 mg/mL; Ratio IC50 [22]: 0.76
c1ccc2c(c1)CC(N1CCNCC1)c1ccccc1S2 (stereo unspecified),inactive,inactive,1.21,0.64,inactive,inactive,inactive,inactive,3.8,inactive,0.76,69.8,0.81,9.3,0.55,1,0.69,inactive,inactive,0.68,EC50 [23]: 0.343 µM; solubility kinetic at 24 h [11]: 0.0871 mg/mL; Ratio IC50 [22]: 0.68
N[C@@H]1C2CCN(CC2)[C@@H]1C(c1ccccc1)c1ccccc1 (relative stereo),inactive,inactive,1.1,0.97,inactive,inactive,inactive,inactive,5.2,inactive,0.93,52.5,0.94,17.4,0.93,0.99,1.04,inactive,inactive,0.98,Ratio IC50 [22]: 0.99
NCC(c1ccccc1)c1ccccc1,inactive,inactive,1.11,0.53,inactive,inactive,inactive,inactive,3.8,inactive,0.69,56.4,0.59,8.4,0.45,1.1,0.54,inactive,inactive,0.52,EC50 [23]: 0.2 µM; Ratio IC50 [22]: 0.37
N#CC(CCN1CCCCC1)(c1ccccc1)c1ccccc1,inactive,inactive,1.2,0.7,inactive,inactive,inactive,inactive,5.1,inactive,1,67,0.76,12.2,0.71,0.98,0.74,inactive,inactive,0.66,EC50 [23]: 0.295 µM; Ratio IC50 [22]: 0.7
N#CC(CCN1CCC(N)CC1)(c1ccccc1)c1ccccc1,inactive,inactive,–,–,inactive,inactive,inactive,inactive,–,inactive,–,58,–,–,–,–,–,inactive,inactive,–,–
NC(=O)C(CCN1CCC(O)CC1)(c1ccccc1)c1ccccc1,inactive,inactive,–,–,inactive,inactive,inactive,inactive,–,inactive,–,51.3,–,–,–,–,–,inactive,inactive,–,–
O=C1C2CCN(CC2)C1Cc1ccccc1 (stereo unspecified),inactive,inactive,–,–,inactive,inactive,inactive,inactive,–,inactive,–,34.7,–,–,–,–,–,inactive,inactive,–,–
NCC(CCN1CCC(O)CC1)(c1ccccc1)c1ccccc1,inactive,inactive,1.13,0.9,inactive,inactive,inactive,inactive,5.3,inactive,0.98,64.8,0.91,13.4,0.74,0.99,0.94,inactive,inactive,0.95,Ratio IC50 [22]: 0.93
